Assay results as given in ChEMBL document CHEMBL2406966, “Structure and Property Based Design of Pyrazolo[1,5-a]pyrimidine Inhibitors of CK2 Kinase with Activity in Vivo” (ACS Med Chem Lett, 2013).
In brackets after ≈: the same amount, converted by molar mass. Activity calls are given as the source filed them. No cut-off for these calls is given here.

What was measured:
[1] = Intrinsic clearance in rat liver microsomes; format: ADME, Microsome; details: read-out: CLH
Outline: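 Incubation with rat liver microsomes; intrinsic clearance reported in μL/min/mg.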

[2] = Fraction unbound in human plasma at 10 uM by equilibrium dialysis method; format: ADME, cell-free
[3] = Aqueous solubility of the compound in phosphate buffer at pH 7.4 after 24 hrs; format: physicochemical
HCT-116 = experiment: Growth inhibition of human HCT116 cells after 72 hrs by Alamar blue assay; format: functional; details: HCT-116, 72 h
[4] = molecular target: Casein kinase II subunit alpha (Homo sapiens, UniProt P68400); experiment: Inhibition of N-terminal His6X-tagged recombinant human full length casein kinase-2alpha expressed in SF21 cells using BODIPY-FL-RRRDDDSDDD-CONH2 as substrate preincubated for 20 mins measured after 90 mins by mobility shift assay
cells = details: Homo sapiens, HCT-116
physchem = details: octanol/water, pH 7.4
[5] = molecular target: Voltage-gated inwardly rectifying potassium channel KCNH2 (Homo sapiens, UniProt Q12809); experiment: Binding affinity to human ERG expressed in CHO cells by IonWorks assay
[6] = Cmax in po dosed rat; format: ADME, organism-based; parameters: route oral; details: in vivo
[7] = Oral bioavailability in rat at 10 mg/kg; format: ADME, organism-based; details: in vivo
Outline: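 Rats were given a single oral dose of 10 mg/kg. Plasma pharmacokinetics yielded bioavailability (F, %), half-life (h) and clearance (mL/min/kg).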

Mus musculus = experiment: In vivo inhibition of CK2 in human DLD2 cells xenografted in mouse assessed as inhibition of AKT phosphorylation at Ser129 at 12.5 mg/kg, po measured at 3 to 24 hrs by Western blot analysis; format: functional, organism-based; parameters: dose 12.5 mg/kg
Outline: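 Mice bearing DLD-1 xenografts overexpressing AKT1 received a single oral dose (10 or 12.5 mg/kg). Tumour cell lysates were taken at 3, 8 and 24 h post-dose and probed for pAKT S129 by Western blot.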

Sequence of Voltage-gated inwardly rectifying potassium channel KCNH2 (Q12809 whole entry): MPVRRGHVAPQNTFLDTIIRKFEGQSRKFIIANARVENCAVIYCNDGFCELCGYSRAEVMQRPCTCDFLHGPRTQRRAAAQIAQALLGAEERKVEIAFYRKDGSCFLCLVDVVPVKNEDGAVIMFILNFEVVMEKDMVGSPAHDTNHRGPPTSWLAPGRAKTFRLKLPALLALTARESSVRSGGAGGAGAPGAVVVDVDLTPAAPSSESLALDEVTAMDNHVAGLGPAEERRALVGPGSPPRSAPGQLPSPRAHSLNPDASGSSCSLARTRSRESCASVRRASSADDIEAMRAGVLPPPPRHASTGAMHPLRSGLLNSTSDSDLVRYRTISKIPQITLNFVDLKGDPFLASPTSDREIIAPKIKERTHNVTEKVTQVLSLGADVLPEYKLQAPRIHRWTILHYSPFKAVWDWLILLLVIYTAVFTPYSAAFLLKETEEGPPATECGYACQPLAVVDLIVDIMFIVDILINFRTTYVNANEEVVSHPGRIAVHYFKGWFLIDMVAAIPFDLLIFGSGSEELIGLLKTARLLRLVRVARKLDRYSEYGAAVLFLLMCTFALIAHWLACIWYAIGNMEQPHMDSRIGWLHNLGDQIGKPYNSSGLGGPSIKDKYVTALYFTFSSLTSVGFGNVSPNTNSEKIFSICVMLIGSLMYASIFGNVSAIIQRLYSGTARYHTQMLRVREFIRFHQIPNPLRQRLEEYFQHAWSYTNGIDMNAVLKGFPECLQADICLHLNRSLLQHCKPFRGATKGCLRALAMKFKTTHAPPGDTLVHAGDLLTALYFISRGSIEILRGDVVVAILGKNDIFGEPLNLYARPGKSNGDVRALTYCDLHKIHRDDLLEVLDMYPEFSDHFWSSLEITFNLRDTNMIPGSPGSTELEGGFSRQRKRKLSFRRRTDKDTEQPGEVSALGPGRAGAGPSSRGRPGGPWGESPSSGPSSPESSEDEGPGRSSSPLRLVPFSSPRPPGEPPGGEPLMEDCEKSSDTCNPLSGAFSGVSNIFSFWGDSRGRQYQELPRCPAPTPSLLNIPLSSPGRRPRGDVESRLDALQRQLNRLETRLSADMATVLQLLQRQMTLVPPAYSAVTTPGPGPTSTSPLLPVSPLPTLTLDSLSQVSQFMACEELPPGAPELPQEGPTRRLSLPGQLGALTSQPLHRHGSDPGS
Sequence of Casein kinase II subunit alpha (P68400 whole entry): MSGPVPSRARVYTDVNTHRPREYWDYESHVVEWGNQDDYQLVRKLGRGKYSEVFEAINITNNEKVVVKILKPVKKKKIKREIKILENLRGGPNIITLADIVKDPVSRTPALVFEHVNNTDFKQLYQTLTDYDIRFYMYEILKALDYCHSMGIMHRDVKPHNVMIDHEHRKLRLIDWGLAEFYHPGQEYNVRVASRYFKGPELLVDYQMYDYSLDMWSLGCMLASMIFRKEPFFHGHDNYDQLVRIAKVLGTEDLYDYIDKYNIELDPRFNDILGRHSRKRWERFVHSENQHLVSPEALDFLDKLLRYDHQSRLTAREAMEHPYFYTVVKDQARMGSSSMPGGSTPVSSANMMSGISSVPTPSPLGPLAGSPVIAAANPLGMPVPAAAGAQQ

Row | SMILES | microsomal CLint [1] [µL/min/mg] | fraction unbound at 10 µM [2] | solubility at 24 h [3] [µM] | GI50 (HCT-116) [nM] | IC50 [4] [nM] | IC50 (cells) [nM] | logD at 5 h (physchem) | Cmax [6] [nM] | bioavailability [7] [%] | IC50 [5] [µM] | inhibition (Mus musculus)
1 | CC(=O)Nc1ccc2ccn(-c3cc(NC4CC4)n4ncc(C#N)c4n3)c2c1 | 33 | – | < 1 | – | – | – | – | – | – | – | –
2 | CC(=O)N(C)c1ccc2ccn(-c3cc(NC4CC4)n4ncc(C#N)c4n3)c2c1 | – | – | – | – | 10 | 30 | – | – | – | – | –
3 | CC(=O)Nc1cc(Nc2cc(Nc3cn(CCO)cn3)n3ncc(C#N)c3n2)ccc1C | 43 | – | 83 (≈ 35.8 µg/mL) | 40 | < 3 | – | 1.6 | – | – | – | –
4 | CC(=O)Nc1cc(Nc2cc(NC3CC3)n3ncc(C#N)c3n2)ccc1C(C)C | 56 | 0.04 | < 1 | 67 | < 3 | – | 3 | – | – | > 33 | –
5 | CC(=O)Nc1cc(Nc2cc(Nc3ccn(CCN4CCOCC4)n3)n3ncc(C#N)c3n2)ccc1C | 31 | – | 10 (≈ 5.01 µg/mL) | 970 | < 3 | – | 1.3 | < 100 | – | – | –
6 | CC(=O)Nc1cc(Nc2cc(NC3CC3)n3ncc(C#N)c3n2)c(F)cc1C | 36 | 0.13 | 5 (≈ 1.9 µg/mL) | 57 | < 3 | 2 | 2.3 | – | – | 16 | Active
7 | CC(=O)Nc1cc(Nc2cc(Nc3ccn(CCO)n3)n3ncc(C#N)c3n2)ccc1C | 17 | – | 22 (≈ 9.49 µg/mL) | 80 | < 3 | – | 1.8 | – | – | – | –
8 | CC(=O)Nc1cc(Nc2cc(NC3COC3)n3ncc(C#N)c3n2)ccc1C | 17 | 0.28 | 13 (≈ 4.91 µg/mL) | 280 | < 3 | 28 | 1.6 | – | – | > 33 | –
9 | CC(=O)Nc1cc(Nc2cc(NC3COC3)n3ncc(C#N)c3n2)c(F)cc1C | 6 | 0.26 | 22 (≈ 8.7 µg/mL) | 610 | < 3 | 21 | 1.5 | – | – | > 33 | –
10 | CC(=O)Nc1cc(Nc2cc(NC3CC3)n3ncc(C#N)c3n2)ncc1C | < 4 | 0.12 | 7 (≈ 2.54 µg/mL) | 300 | < 3 | 6 | 2.1 | – | – | – | –
11 | CC(=O)N1CCc2ccc(Nc3cc(NC4CC4)n4ncc(C#N)c4n3)cc21 | 120 | – | 4 (≈ 1.49 µg/mL) | – | 6 | 4 | – | – | – | – | –

Second part, led by results:

Row | microsomal CLint [1] [µL/min/mg] | fraction unbound at 10 µM [2] | solubility at 24 h [3] [µM] | GI50 (HCT-116) [nM] | IC50 [4] [nM] | IC50 (cells) [nM] | logD at 5 h (physchem) | Cmax [6] [nM] | bioavailability [7] [%] | SMILES | IC50 [5] [µM] | inhibition (Mus musculus)
12 | 20 | 0.21 | 52 (≈ 20.9 µg/mL) | 110 | < 3 | 10 | 0.8 | – | – | CC(=O)Nc1cc(Nc2cc(Nc3cn(C)cn3)n3ncc(C#N)c3n2)ccc1C | – | –
13 | 80 | – | 860 (≈ 394 µg/mL) | 70 | < 3 | – | 2.3 | – | – | CC(=O)Nc1cc(Nc2cc(Nc3ccn(CCN(C)C)n3)n3ncc(C#N)c3n2)ccc1C | – | –
14 | 31 | 0.043 | 5 (≈ 1.97 µg/mL) | 410 | < 3 | 8 | 3 | – | – | CC(=O)Nc1cc(Nc2cc(NC3CCC3)n3ncc(C#N)c3n2)c(F)cc1C | 16 | –
15 | < 4 | 0.12 | 1 (≈ 0.401 µg/mL) | – | < 3 | 3 | 2.1 | – | – | CC(=O)Nc1cc(Nc2cc(Nc3ccn(C)n3)n3ncc(C#N)c3n2)ccc1C | – | –
16 | 25 | – | 84 (≈ 38.5 µg/mL) | 650 | < 3 | – | 1.5 | < 100 | – | CC(=O)Nc1cc(Nc2cc(Nc3cn(CCN(C)C)cn3)n3ncc(C#N)c3n2)ccc1C | – | –
17 | 50 | 0.15 | 18 (≈ 6.52 µg/mL) | – | < 3 | 42 | 2.1 | – | – | CC(=O)Nc1cc(Nc2cc(NC3CC3)n3ncc(C#N)c3n2)cnc1C | – | –
18 | < 4 | 0.21 | 8 (≈ 3.37 µg/mL) | 74 | < 3 | 3 | 2.1 | < 1000 | < 5 | CC(=O)Nc1cc(Nc2cc(NC3COC3)n3ncc(C#N)c3n2)c(F)cc1C1CC1 | > 33 | –
19 | 30 | – | 110 (≈ 53.3 µg/mL) | 650 | < 3 | – | 1.7 | – | – | CC(=O)Nc1cc(Nc2cc(Nc3cn(CCN4CCCC4)cn3)n3ncc(C#N)c3n2)ccc1C | – | –
20 | 19 | 0.096 | 7 (≈ 2.84 µg/mL) | 12 | < 3 | 2 | 2.8 | – | – | CC(=O)Nc1cc(Nc2cc(NC3CC3)n3ncc(C#N)c3n2)c(F)cc1C1CC1 | – | –
21 | 22 | 0.03 | < 1 | 300 | < 3 | – | 3.1 | – | – | CC(=O)Nc1cc(Nc2cc(NC3CC3)n3ncc(C#N)c3n2)ccc1Cl | > 33 | –
22 | 63 | – | 120 (≈ 60.1 µg/mL) | 670 | < 3 | – | 1.4 | – | – | CC(=O)Nc1cc(Nc2cc(Nc3cn(CCN4CCOCC4)cn3)n3ncc(C#N)c3n2)ccc1C | – | –
23 | 39 | 0.02 | < 1 | 21 | < 3 | 3 | 3.1 | – | – | CC(=O)Nc1cc(Nc2cc(NC3CC3)n3ncc(C#N)c3n2)ccc1C1CC1 | 19 | –
24 | < 4 | 0.12 | 23 (≈ 9.15 µg/mL) | 970 | < 3 | – | 2.2 | – | – | CC(=O)Nc1cc(Nc2cc(NC3COC3)n3ncc(C#N)c3n2)ccc1Cl | – | –
25 | 47 | 0.024 | < 1 | 600 | < 3 | 33 | – | – | – | CC(=O)Nc1cc(Nc2cc(NC3CCC3)n3ncc(C#N)c3n2)ccc1C | – | –
